# Experimental data collected from several papers.
# Protocols differ between the studies behind these lines.
# Target: Dual specificity protein kinase CLK4 (CLK4, Homo sapiens, UniProt Q9HAZ1)
Structure (SMILES),assay,conditions,remaining binding [%]
C[C@@H](c1ccc(-n2cnc3c(N)ncnc32)cc1)N1CCc2nn(C)c(Cc3ccccc3)c2C1=O,"binding, competition with immobilised ligand",0.1 µM,100
Cn1cc(Cl)c2c(Oc3c(F)cc(Nc4cc(Cl)nc(N)n4)cc3F)ccnc21,"cell-free assay, competition with immobilised ligand",0.1 µM,100
Cc1cnn2ncc(-c3ccnc(N(C)C)n3)c2c1,binding,1 µM,9.7
CNCc1ccccc1-c1csc([C@@H](C)Nc2nc(C)nc3cc(OC)c(OC)cc23)c1,"cell-free assay, competition with immobilised ligand",1 µM,100
c1cncc(-c2cccc(Nc3nccc(NC4CCCCC4)n3)c2)c1,"binding, competition with immobilised ligand",10 µM,1
CCN1CCN(Cc2ccc(C(=O)Nc3ccc(C)c(Oc4ccc5c(c4)CC(=O)N5)c3)cc2C(F)(F)F)CC1,"binding, competition with immobilised ligand",1 µM,94
N[C@@H]1CCN(c2nccc(-c3cnn4ncccc34)n2)C1,binding,1 µM,25
CO[C@@H](C)c1c(Nc2ccc([C@H](N(C)C(=O)C3CCS(=O)(=O)CC3)C(F)(F)F)cc2)cnc2cc(Cl)nn12,"cell-free assay, competition with immobilised ligand",1 µM,94
C[C@H]1CCN(c2nccc(-c3cnn4ncccc34)n2)C1,binding,1 µM,9.9
Nc1ncc2c(n1)-c1c([nH]c3ccc(C#CC4CC4)cc13)CCCC2,"binding, competition with immobilised ligand",1 µM,76
CN(C)c1nccc(-c2cnn3ncccc23)n1,binding,1 µM,5.9
CC(C)(O)c1cncc(-c2nc3ccc(F)cc3n2C2CC2)c1,"cell-free assay, competition with immobilised ligand",1 µM,54
O=C(c1ccc(Nc2ncc(Cl)c(-c3cc4ccccc4s3)n2)cc1)N1CCC(N2CCCC2)CC1,"binding, competition with immobilised ligand",1 µM,0
O=S(=O)(NC1CCC(c2cc(F)ccc2F)(S(=O)(=O)c2ccc(Cl)cc2)CC1)C(F)(F)F (stereo not shown),"cell-free assay, competition with immobilised ligand",1 µM,84
CN(c1nccc(-c2cnn3ncccc23)n1)C1CC1,binding,1 µM,70
COc1cnc(Nc2cccc(S(N)(=O)=O)c2)nc1N1CCN(c2ccccc2)CC1,"binding, competition with immobilised ligand",1 µM,100
O=C1NC(c2ccccn2)Sc2ccccc21 (stereo not shown),"cell-free assay, competition with immobilised ligand",1 µM,97
O=C(Nc1c[nH]nc1C(=O)NC1CCNCC1)c1cc(F)cc(F)c1,"binding, competition with immobilised ligand",1 µM,75
CN(C)c1nccc(-c2cnc3ncccn23)n1,binding,1 µM,14
O=C(c1ccc(Nc2nccc(-c3cc4ccccc4s3)n2)cc1)N1CCC(N2CCCC2)CC1,"binding, competition with immobilised ligand",1 µM,27
COc1ccnn2ncc(-c3ccnc(N(C)C)n3)c12,binding,1 µM,4.2
O=C(NCCCN1CCOCC1)c1ccc(Nc2ncc(Cl)c(-c3ccc(Cl)s3)n2)cc1,"binding, competition with immobilised ligand",1 µM,1.6
